Activity calls are given as the source filed them. The rule behind the calls is not given here.

These results are taken from ChEMBL document CHEMBL4765229, “Synthesis and Biological Evaluation of N-[2-(4-Hydroxyphenylamino)-pyridin-3-yl]-4-methoxy-benzenesulfonamide (ABT-751) Tricyclic Analogues as Antimitotic and Antivascular Agents with Potent in Vivo Antitumor Activity” (J Med Chem, 2016).

Assay [1] relates to HUVEC. In words: Antiinvasive activity against human HUVEC cells assessed as reduction in cell invasion at 1 uM measured after 24 hrs by crystal violet staining based Boyden chamber assay. On the set-up: scale not given: the % may be the effect or the level left. The format is functional. In short, it runs like this: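 Boyden invasion: Matrigel-precoated transwells, 8 µm pores. HUVEC (1 x 10^5 per well) in growth-factor-free ECGM top chamber with vehicle or compound (0.001–1 µM); bottom chamber ECGM with 20 ng/mL VEGF. Migration 24 h. Non-migrated cells removed; migrated cells methanol-fixed, stained with 0.05% crystal violet, counted manually, expressed as % of vehicle. Mean ± SEM of three experiments.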

The test system of assay [2] is HUVEC. In words: Antiangiogenic activity in human HUVEC cells assessed as capillary like tubular network formation at 0.01 to 1 uM by geltrex-based inverted microscopy analysis. It counts as functional, cell-based. To be noted: dose 0.01-1 µM. In short, it runs like this: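 Geltrex-coated wells, gelled 30 min at 37 °C. HUVEC seeded at 50 000 cells/well and incubated 10 h at 37 °C, then treated at 0.001, 0.01, 0.1 and 1 µM. Tube/cord-like network morphology observed and photographed under an inverted microscope.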

Take `COc1cc2c(Oc3ccc4[nH]c(C)cc4c3F)ncnc2cc1OCCCN1CCCC1` [CEDIRANIB]: the Activity in the assay with HUVEC [1] was determined as 74%. Moreover, the result in the assay with HUVEC [2] was Active.
